Measurements reported in ChEMBL document CHEMBL2311290 (J Med Chem, 2013).
Active and inactive are the calls of the source. No cut-off for these calls is given here.

Assays:
[1] = biological target: Coagulation factor XI (Homo sapiens) (UniProt P03951); assay: Inhibition of human FXIa assessed as S-2366 hydrolysis at 250 uM after 10 mins by microplate reader analysis
How it was run: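 Human FXIa at 0.765 nM final in pH 7.4 Tris buffer (150 mM NaCl, 0.1% PEG8000, 0.02% Tween80). It is preincubated 10 min at 37 °C with the agent or solvent, then 345 µM S-2366 is added. Initial rate of A405 increase gives residual activity relative to no-inhibitor control.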

[2] = biological target: Coagulation factor XI (Homo sapiens) (UniProt P03951); assay: Inhibition of human FXIa assessed as S-2366 hydrolysis at 300 uM after 10 mins by microplate reader analysis
How it was run: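 Human FXIa (0.765 nM final) preincubated 10 min at 37 °C with inhibitor or solvent reference in pH 7.4 50 mM Tris-HCl, 150 mM NaCl, 0.1% PEG8000, 0.02% Tween80. S-2366 (345 µM) then added, and initial A405 rate read on a microplate reader. Residual activity is expressed relative to the no-inhibitor control. Highest concentration tested was 300 µM.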

Plasma [3] = assay: Ratio of concentration required to double clotting time for compound to enoxaparin in human plasma; assay type: functional
Blood [4] = assay: Anticoagulant activity in human whole blood assessed as maximum amplitude at 280 ug/ml by thromboelastography (reference value: 59 mm); assay type: functional
How it was run: (§1)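 Thromboelastography in sodium-citrated human whole blood at 37 °C. 340 µL of blood containing 10 µL of the agent (or high-purity water) is added to a cup holding 20 µL of 200 mM CaCl2 stock, oscillating through 4°45′ at 0.1 Hz. Clot force on a central pin is recorded and read out as R, α, MA and G.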

Blood [5] = assay: Anticoagulant activity in human whole blood assessed as maximum amplitude at 190 ug/ml by thromboelastography (reference value: 59 mm); assay type: functional; how it was run: as §1
Blood [6] = assay: Anticoagulant activity in human whole blood assessed as maximum amplitude at 135 ug/ml by thromboelastography (reference value: 59 mm); assay type: functional; how it was run: as §1
Blood [7] = assay: Anticoagulant activity in human whole blood assessed as maximum amplitude at 20 ug/ml by thromboelastography (reference value: 59 mm); assay type: functional; how it was run: as §1
Blood [8] = assay: Anticoagulant activity in human whole blood assessed as angle alpha at 190 ug/ml by thromboelastography (reference value: 56.4 deg); assay type: functional; how it was run: as §1
Blood [9] = assay: Anticoagulant activity in human whole blood assessed as angle alpha at 135 ug/ml by thromboelastography (reference value: 56.4 deg); assay type: functional; how it was run: as §1
Blood [10] = assay: Anticoagulant activity in human whole blood assessed as angle alpha at 20 ug/ml by thromboelastography (reference value: 56.4 deg); assay type: functional; how it was run: as §1
Blood [11] = assay: Anticoagulant activity in human whole blood assessed as clot formation time at 280 ug/ml by thromboelastography (reference value: 6.0 mins); assay type: functional; how it was run: as §1
Blood [12] = assay: Anticoagulant activity in human whole blood assessed as clot formation time at 190 ug/ml by thromboelastography (reference value: 6.0 mins); assay type: functional; how it was run: as §1
Blood [13] = assay: Anticoagulant activity in human whole blood assessed as clot formation time at 135 ug/ml by thromboelastography (reference value: 6.0 mins); assay type: functional; how it was run: as §1
Blood [14] = assay: Anticoagulant activity in human whole blood assessed as clot formation time at 20 ug/ml by thromboelastography (reference value: 6.0 mins); assay type: functional; how it was run: as §1
Plasma [15] = assay: Anticoagulant activity in human plasma assessed as concentration required to double activated partial […] time; assay type: functional
How it was run: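 Citrated pooled normal human plasma (90 µL) plus 10 µL of the test agent and 100 µL of prewarmed ellagic acid APTT reagent (0.2% ellagic acid). The mixture is incubated 4 min at 37 °C, then clotting is started with prewarmed 25 mM CaCl2 and read on a fibrometer. Clotting time versus concentration is fitted to a quadratic trend line to get the concentration that doubles it. Water or organic vehicle serves as the blank.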

Plasma [16] = assay: Anticoagulant activity in human plasma assessed as concentration required to double […] prothrombin time; assay type: functional
How it was run: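 Prothrombin time is a one-stage recalcification assay read on a fibrometer. 10 µL of the agent is made up to 100 µL with citrated human plasma and incubated 30 s at 37 °C. Clotting is started with 200 µL of prewarmed thromboplastin-D. A quadratic trend line of clotting time versus concentration gives the concentration that doubles clotting time. Water or organic vehicle serves as the blank.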

[17] = biological target: T1, Serine protease 1 (Bos taurus) (UniProt P00760); assay: Inhibition of bovine trypsin at 1.8 mg/ml after 60 secs by spectrophotometry
T1 sequence (whole entry): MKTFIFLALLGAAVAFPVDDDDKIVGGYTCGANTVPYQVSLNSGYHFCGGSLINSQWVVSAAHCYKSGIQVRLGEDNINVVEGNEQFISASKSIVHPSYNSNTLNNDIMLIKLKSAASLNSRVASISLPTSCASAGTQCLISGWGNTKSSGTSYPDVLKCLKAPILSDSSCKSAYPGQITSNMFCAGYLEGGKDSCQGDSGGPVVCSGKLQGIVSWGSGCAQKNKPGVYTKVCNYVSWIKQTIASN
How it was run: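 Chromogenic substrate hydrolysis assay of bovine trypsin (72.5 ng/mL in the well) with 80 µM substrate, with substrate level chosen from its KM. Enzyme stock was in 50 mM Tris-HCl pH 7.4, 150 mM NaCl, 0.1% PEG8000, 0.02% Tween80. Fractional residual activity was read spectrophotometrically across at least six serial inhibitor dilutions to derive IC50.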

[18] = biological target: T2, Coagulation factor XII (Homo sapiens) (UniProt P00748); assay: (§2) Inhibition of FXIIa (unknown origin) after 60 secs by spectrophotometry
T2 sequence (whole entry): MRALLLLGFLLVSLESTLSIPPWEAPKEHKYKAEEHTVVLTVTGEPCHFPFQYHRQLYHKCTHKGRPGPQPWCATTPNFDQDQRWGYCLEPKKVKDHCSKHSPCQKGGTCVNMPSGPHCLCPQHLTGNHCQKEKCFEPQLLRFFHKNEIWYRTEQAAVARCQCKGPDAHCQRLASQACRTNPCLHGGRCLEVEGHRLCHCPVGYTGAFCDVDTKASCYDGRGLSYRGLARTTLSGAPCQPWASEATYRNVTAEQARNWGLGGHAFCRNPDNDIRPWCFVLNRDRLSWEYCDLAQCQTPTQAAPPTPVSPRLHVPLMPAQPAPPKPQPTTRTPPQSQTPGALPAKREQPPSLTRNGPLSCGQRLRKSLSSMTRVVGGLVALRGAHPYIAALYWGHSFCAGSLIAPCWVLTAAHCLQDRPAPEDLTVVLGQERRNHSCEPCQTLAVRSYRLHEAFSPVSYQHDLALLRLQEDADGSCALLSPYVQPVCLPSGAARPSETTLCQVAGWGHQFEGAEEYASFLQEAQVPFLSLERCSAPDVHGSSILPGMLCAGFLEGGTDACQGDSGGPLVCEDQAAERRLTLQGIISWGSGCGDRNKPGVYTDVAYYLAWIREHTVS
How it was run: (§3)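 Chromogenic substrate hydrolysis at pH 7.4 with at least six serially diluted concentrations of the agent. Residual activity is read spectrophotometrically and the IC50 is obtained from a dose–response fit. Substrate levels were set from its KM. Final enzyme/substrate: thrombin 6 nM/50 µM Spectrozyme TH; FXa 1.09 nM/125 µM; FXIIa 5 nM/125 µM; FIXa 89 nM/850 µM.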

Coagulation factor XII = biological target: T3, Coagulation factor XII (Homo sapiens, UniProt P00748); assay: as §2; how it was run: as §3
T3 sequence (P00748 whole entry): T2 sequence (whole entry)

Coagulation factor X = Coagulation factor X (Homo sapiens, UniProt P00742); assay: Inhibition of human FXa after 60 secs by spectrophotometry
Chain of Coagulation factor X (P00742 41-179 limits assumed): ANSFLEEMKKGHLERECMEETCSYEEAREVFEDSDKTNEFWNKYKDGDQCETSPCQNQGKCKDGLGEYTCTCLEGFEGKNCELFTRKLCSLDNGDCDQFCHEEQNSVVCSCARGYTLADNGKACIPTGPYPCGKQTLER
Chain of Coagulation factor X (P00742 235-488 limits assumed): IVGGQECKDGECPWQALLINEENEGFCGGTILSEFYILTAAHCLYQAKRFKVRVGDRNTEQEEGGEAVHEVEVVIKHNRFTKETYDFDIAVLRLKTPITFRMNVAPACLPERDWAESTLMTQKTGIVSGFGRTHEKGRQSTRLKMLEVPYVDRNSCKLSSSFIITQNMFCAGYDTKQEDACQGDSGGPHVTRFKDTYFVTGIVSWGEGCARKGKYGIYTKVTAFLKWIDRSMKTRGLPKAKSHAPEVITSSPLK

Coagulation factor IX = Coagulation factor IX (Homo sapiens, UniProt P00740); assay: Inhibition of human FIXa after 60 secs by spectrophotometry
Chain of Coagulation factor IX (P00740 47-191 limits assumed): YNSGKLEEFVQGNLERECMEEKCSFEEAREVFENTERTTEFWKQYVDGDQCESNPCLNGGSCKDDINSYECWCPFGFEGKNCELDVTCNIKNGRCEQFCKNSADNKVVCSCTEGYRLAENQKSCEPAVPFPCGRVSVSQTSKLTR
Chain of Coagulation factor IX (P00740 227-461 limits assumed): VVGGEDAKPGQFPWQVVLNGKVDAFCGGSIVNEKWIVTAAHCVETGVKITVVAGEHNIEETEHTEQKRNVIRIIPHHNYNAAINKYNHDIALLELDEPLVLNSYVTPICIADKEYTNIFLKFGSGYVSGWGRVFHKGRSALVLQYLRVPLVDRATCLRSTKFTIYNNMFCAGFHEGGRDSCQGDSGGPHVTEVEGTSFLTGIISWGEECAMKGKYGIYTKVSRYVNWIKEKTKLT

[19] = biological target: T4, Coagulation factor VII (Homo sapiens) (UniProt P08709); assay: Inhibition of human FVIIa at 3.7 mg/ml after 60 secs by spectrophotometry
T4 sequence (whole entry): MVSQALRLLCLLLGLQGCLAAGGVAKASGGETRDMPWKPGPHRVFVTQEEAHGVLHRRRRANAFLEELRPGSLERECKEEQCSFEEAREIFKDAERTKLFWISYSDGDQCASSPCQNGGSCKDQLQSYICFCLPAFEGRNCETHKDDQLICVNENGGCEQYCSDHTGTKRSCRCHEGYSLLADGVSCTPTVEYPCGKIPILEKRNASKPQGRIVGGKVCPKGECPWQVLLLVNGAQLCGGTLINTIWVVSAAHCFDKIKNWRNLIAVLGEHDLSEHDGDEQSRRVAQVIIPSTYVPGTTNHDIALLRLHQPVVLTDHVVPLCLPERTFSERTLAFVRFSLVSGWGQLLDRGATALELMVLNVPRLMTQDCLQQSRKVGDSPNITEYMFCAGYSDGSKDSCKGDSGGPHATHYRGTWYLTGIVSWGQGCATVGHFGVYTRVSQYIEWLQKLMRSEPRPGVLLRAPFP
How it was run: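 Chromogenic hydrolysis with at least six serial concentrations of the agent and spectrophotometric residual activity. Factor VIIa was 8 nM with 1000 µM Spectrozyme FVIIa plus 40 nM recombinant tissue factor. Bovine chymotrypsin was 500 ng/mL with 240 µM Spectrozyme CTY.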

Prothrombin = Prothrombin (Homo sapiens, UniProt P00734); assay: Inhibition of human thrombin after 60 secs by spectrophotometry; how it was run: as §3
[20] = biological target: Coagulation factor XI (Homo sapiens) (UniProt P03951); conditions: 3 uM
Bos taurus = species: Bos taurus; assay: Inhibition of bovine chymotrypsin at 1.8 mg/ml after 60 secs by spectrophotometry

Chain of Coagulation factor XI (Homo sapiens) (P03951 19-387 limits assumed): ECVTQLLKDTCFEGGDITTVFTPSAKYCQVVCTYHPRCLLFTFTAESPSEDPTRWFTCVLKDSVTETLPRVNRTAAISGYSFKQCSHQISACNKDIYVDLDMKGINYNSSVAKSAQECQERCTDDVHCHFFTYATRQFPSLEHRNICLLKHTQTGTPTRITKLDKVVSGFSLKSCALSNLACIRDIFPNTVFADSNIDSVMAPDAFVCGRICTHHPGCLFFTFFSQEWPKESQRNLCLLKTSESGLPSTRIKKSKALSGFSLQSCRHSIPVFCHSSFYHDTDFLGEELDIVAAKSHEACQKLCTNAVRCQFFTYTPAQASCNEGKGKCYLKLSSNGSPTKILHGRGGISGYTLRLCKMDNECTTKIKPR
Chain of Coagulation factor XI (Homo sapiens) (P03951 388-625 limits assumed): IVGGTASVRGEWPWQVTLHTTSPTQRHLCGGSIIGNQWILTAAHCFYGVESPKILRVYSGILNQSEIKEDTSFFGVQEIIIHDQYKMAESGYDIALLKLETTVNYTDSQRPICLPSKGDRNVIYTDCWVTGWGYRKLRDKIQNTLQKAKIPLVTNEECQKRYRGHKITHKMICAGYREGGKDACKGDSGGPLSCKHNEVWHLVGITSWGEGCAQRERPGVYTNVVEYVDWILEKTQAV

`COc1cc([C@H]2Oc3cc([C@H]4Oc5cc(OS(=O)(=O)O)cc(O)c5C(=O)[C@@H]4OS(=O)(=O)O)ccc3O[C@@H]2COS(=O)(=O)O)ccc1OS(=O)(=O)O` was tested, and the inhibition [1] was “inactive”.

`O=C(/C=C/c1ccc(OS(=O)(=O)O)c(OS(=O)(=O)O)c1)O[C@@H]1C[C@](O)(C(=O)O)C[C@@H](OS(=O)(=O)O)[C@H]1OS(=O)(=O)O` was tested, and the inhibition [1] was “inactive”.

For `O=C(CCCc1cc(OS(=O)(=O)O)ccc1OS(=O)(=O)O)N1CCc2c(ccc(OS(=O)(=O)O)c2OS(=O)(=O)O)C1`, the inhibition [1] was “inactive”.

In the case of `O=C(CCc1cc(OS(=O)(=O)O)ccc1OS(=O)(=O)O)N1CCc2cc(OS(=O)(=O)O)c(OS(=O)(=O)O)cc2C1`, the inhibition [1] is reported as “inactive”.

With `O=C(O)C1Cc2c(OS(=O)(=O)O)ccc(OS(=O)(=O)O)c2CN1C(=O)CCCCc1cc(OS(=O)(=O)O)ccc1OS(=O)(=O)O` (centres undefined) the inhibition [1] was “inactive”.

In the case of `O=C(O)C1Cc2c(OS(=O)(=O)O)ccc(OS(=O)(=O)O)c2CN1C(=O)CCCc1cc(OS(=O)(=O)O)ccc1OS(=O)(=O)O` (centres undefined), the inhibition [1] is reported as “inactive”.

With `O=C(O)C1Cc2c(OS(=O)(=O)O)ccc(OS(=O)(=O)O)c2CN1C(=O)CCc1cc(OS(=O)(=O)O)ccc1OS(=O)(=O)O` (centres undefined) the inhibition [1] was “inactive”.

For `O=C(O)C1Cc2cc(OS(=O)(=O)O)c(OS(=O)(=O)O)cc2CN1C(=O)CCCCc1cc(OS(=O)(=O)O)ccc1OS(=O)(=O)O` (centres undefined), the inhibition [1] was “inactive”.

With `O=C(O)C1Cc2cc(OS(=O)(=O)O)c(OS(=O)(=O)O)cc2CN1C(=O)CCCc1cc(OS(=O)(=O)O)ccc1OS(=O)(=O)O` (centres undefined) the inhibition [1] was “inactive”.

In the case of `O=C(O)C1Cc2cc(OS(=O)(=O)O)c(OS(=O)(=O)O)cc2CN1C(=O)CCc1cc(OS(=O)(=O)O)ccc1OS(=O)(=O)O` (centres undefined), the inhibition [1] is reported as “inactive”.

With `O=C(OC[C@H]1O[C@@H](OC(=O)c2cc(O)c(O)c(O)c2)[C@H](OC(=O)c2cc(O)c(O)c(O)c2)[C@@H](OC(=O)c2cc(O)c(O)c(O)c2)[C@@H]1OC(=O)c1cc(O)c(O)c(O)c1)c1cc(O)c(O)c(O)c1` the inhibition [2] was “inactive”.

Molecule `O=C(OC[C@H]1O[C@@H](OC(=O)c2cc(OS(=O)(=O)[O-])c(O)c(OS(=O)(=O)[O-])c2)[C@H](OC(=O)c2cc(OS(=O)(=O)[O-])c(O)c(OS(=O)(=O)[O-])c2)[C@@H](OC(=O)c2cc(OS(=O)(=O)[O-])c(O)c(OS(=O)(=O)[O-])c2)[C@@H]1OC(=O)c1cc(OS(=O)(=O)[O-])c(O)c(OS(=O)(=O)[O-])c1)c1cc(OS(=O)(=O)[O-])c(O)c(OS(=O)(=O)[O-])c1.[Na+].[Na+].[Na+].[Na+].[Na+].[Na+].[Na+].[Na+].[Na+].[Na+]` [sulfated pentagalloylglucoside] has a Ratio (Plasma [3]) of 18, an Activity (Blood [4]) of 15.1 mm and an Activity (Blood [5]) of 43.5 mm. For the same molecule, the Activity (Blood [6]) was 49.8 mm, the Activity (Blood [7]) was 62 mm and the Activity (Blood [8]) was 9.4 degree. It also gave an Activity (Blood [9]) of 30.6 degree, an Activity (Blood [10]) of 51.4 degree and a Time (Blood [11]) of 87.1 min. The Time (Blood [12]) was 37.8 min, the Time (Blood [13]) was 22.8 min and the Time (Blood [14]) was 6.6 min. For the same molecule, the 2aPTT (Plasma [15]) was 96 µg/mL, the 2PT (Plasma [16]) was 298 µg/mL and the inhibition [17] was “inactive”. The Efficacy [18] was 55.7%, the IC50 (Coagulation factor XII) was 131 µM and the IC50 (Coagulation factor X) was 136 µM. The IC50 (Coagulation factor IX) was 582 µM, the inhibition [19] was “inactive” and the IC50 (Prothrombin) was 622 µM. For the same molecule, the Efficacy [20] was 100% and the inhibition (Bos taurus) was “inactive”.
